Source: ChEMBL document CHEMBL5537190, “Development of Potent and Selective Monoacylglycerol Lipase Inhibitors. SARs, Structural Analysis, and Biological Characterization” (J Med Chem, 2024)
The source made the active and inactive calls. The calls are words filed in the database; no cut-off is given here.

How the values were obtained:
[1] = target: Acyl-protein thioesterase 2 (Mus musculus) (UniProt Q9WTL7); assay: Binding affinity to mouse brain LYPLA2 at 0.1 to 1 uM incubated for 30 mins in presence of MB064 by ABPP assay; type: tissue-based; settings: dose 0.1-1 µM
Summary of the method: (§1)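 Male C57Bl/6J mouse brain (27 weeks) homogenised; membrane and cytosol fractions separated and diluted to 2.0 mg/mL. Samples incubated with compound (0.1 or 1 µM final) or 2.5% DMSO for 30 min at RT. Probes MB064 and FP-Bodipy (100 nM each) added for 10 min. SDS-PAGE with in-gel fluorescence; Coomassie staining as loading control.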

[2] = target: T1, Lysophosphatidylserine lipase ABHD12 (Mus musculus) (UniProt Q99LR1); assay: Binding affinity to mouse brain ABHD12 at 0.1 to 1 uM incubated for 30 mins in presence of g MB064 by ABPP assay; type: tissue-based; settings: dose 0.1-1 µM; summary of the method: as §1
T1 sequence (whole entry): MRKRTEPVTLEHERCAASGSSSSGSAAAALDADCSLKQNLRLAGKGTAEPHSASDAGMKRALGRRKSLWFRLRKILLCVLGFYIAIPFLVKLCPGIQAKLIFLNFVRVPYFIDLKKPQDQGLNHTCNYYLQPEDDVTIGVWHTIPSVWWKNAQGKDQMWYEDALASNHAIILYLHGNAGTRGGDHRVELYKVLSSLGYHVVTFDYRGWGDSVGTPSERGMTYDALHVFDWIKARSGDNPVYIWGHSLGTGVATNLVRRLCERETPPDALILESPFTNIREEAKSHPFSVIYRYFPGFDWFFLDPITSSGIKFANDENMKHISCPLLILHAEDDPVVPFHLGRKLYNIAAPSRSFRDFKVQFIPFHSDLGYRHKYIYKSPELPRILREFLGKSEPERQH

[3] = target: T2, Monoacylglycerol lipase ABHD6 (Mus musculus) (UniProt Q8R2Y0); assay: Binding affinity to mouse brain ABHD6 at 0.1 to 1 uM incubated for 30 mins in presence of MB064 by ABPP assay; type: tissue-based; settings: dose 0.1-1 µM; summary of the method: as §1
T2 sequence (whole entry): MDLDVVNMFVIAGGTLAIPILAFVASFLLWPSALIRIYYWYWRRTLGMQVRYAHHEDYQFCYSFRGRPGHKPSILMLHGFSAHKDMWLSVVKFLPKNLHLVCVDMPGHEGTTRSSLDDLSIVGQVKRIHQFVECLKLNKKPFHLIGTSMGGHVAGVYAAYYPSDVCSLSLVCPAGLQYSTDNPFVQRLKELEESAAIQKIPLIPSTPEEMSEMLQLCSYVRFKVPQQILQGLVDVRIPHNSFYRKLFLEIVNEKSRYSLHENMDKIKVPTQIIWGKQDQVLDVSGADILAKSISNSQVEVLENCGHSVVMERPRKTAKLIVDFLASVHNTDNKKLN

[4] = target: T3, Monoglyceride lipase (Mus musculus) (UniProt O35678); assay: In-vivo inhibition of ip dosed mouse MAGL assessed as increase in 2-Ag level measured after 1 hr by LC-MS/MS analysis; type: functional, organism-based; settings: dose 0.2-20 mg/kg
T3 sequence (whole entry): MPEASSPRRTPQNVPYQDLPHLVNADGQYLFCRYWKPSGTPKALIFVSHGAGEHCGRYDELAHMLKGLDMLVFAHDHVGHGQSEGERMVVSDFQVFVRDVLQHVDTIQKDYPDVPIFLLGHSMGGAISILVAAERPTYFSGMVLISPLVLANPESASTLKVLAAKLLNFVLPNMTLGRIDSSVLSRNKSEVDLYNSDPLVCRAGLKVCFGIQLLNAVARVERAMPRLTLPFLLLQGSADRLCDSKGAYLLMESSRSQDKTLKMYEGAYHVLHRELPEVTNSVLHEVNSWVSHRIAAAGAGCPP
Summary of the method: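 Adult male mice dosed i.p. at 0.2, 1, 5 or 20 mg/kg (n = 3/group), vehicle DMSO or PEG/Tween (4:1). Killed at 1 h; brains halved and frozen. One half for 2-AG by LC-MS, the other for MAGL assay on homogenate. t-test against vehicle; two-way ANOVA with Bonferroni post-test.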

[5] = target: T3, Monoglyceride lipase (Mus musculus); assay: In-vivo inhibition of MAGL activity in brain of mouse at 5 mg/kg, ip measured after 1 hrs by LC-MS analysis; type: functional, organism-based
Summary of the method: (§2)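 Adult male mice received 5 mg/kg i.p. (n = 3/group), DMSO vehicle. Killed at 1 h. Half-brains used for lipid analysis by LC-MS; the other half homogenised for MAGL activity assay. Compared with vehicle by two-tailed t-test.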

[6] = target: T3, Monoglyceride lipase (Mus musculus); assay: In-vivo inhibition of mouse MAGL assessed as effect on palmitic level in brain at 5 mg/kg, ip measured after 1 hr by LC-MS/MS analysis; type: functional, organism-based; summary of the method: as §2
[7] = target: Kappa-type opioid receptor (Homo sapiens) (UniProt P41145); assay: Agonist activity at human KOP at 10 uM relative to control; type: functional; settings: filed as agonist
[8] = target: T3, Monoglyceride lipase (Mus musculus); assay: In-vivo inhibition of mouse MAGL assessed as effect on oleic level in brain at 5 mg/kg, ip measured after 1 hr by LC-MS/MS analysis; type: functional, organism-based; summary of the method: as §2
[9] = target: T3, Monoglyceride lipase (Mus musculus); assay: In-vivo inhibition of mouse MAGL assessed as decrease in arachidonic acid level in brain at 5 mg/kg, ip measured after 1 hr by LC-MS/MS analysis; type: functional, organism-based; summary of the method: as §2
[10] = target: T3, Monoglyceride lipase (Mus musculus); assay: In-vivo inhibition of mouse MAGL assessed as fold increase in 2-AG content in brain at 5 mg/kg, ip measured after 1 hr by LC-MS/MS analysis; type: functional, organism-based; summary of the method: as §2
[11] = target: Cannabinoid receptor 2 (Homo sapiens, UniProt P34972); assay: Agonist activity at human CB2 receptor at 10 uM by TR-FRET assay; type: functional
[12] = target: T3, Monoglyceride lipase (Mus musculus); assay: In-vivo inhibition of mouse MAGL assessed as effect on stearic level in brain at 5 mg/kg, ip measured after 1 hr by LC-MS/MS analysis; type: functional, organism-based; summary of the method: as §2
[13] = target: T3, Monoglyceride lipase (Mus musculus); assay: In-vivo inhibition of mouse MAGL assessed as effect on OEA level in brain at 5 mg/kg, ip measured after 1 hr by LC-MS/MS analysis; type: functional, organism-based; summary of the method: as §2
[14] = target: T3, Monoglyceride lipase (Mus musculus); assay: In-vivo inhibition of mouse MAGL assessed as effect on docosahexaenoic level in brain at 5 mg/kg, ip measured after 1 hr by LC-MS/MS analysis; type: functional, organism-based; summary of the method: as §2
[15] = target: Cannabinoid receptor 1 (Homo sapiens) (UniProt P21554); assay: Agonist activity at CB1 receptor (unknown origin) at 10 uM; type: functional
[16] = target: T4, Monoglyceride lipase (Rattus norvegicus) (UniProt Q8R431); assay: Inhibition of wild type rat MAGL expressed in human HeLa cells; type: cell-based; settings: time 10.0 min, TDE = time-dependent effect
T4 sequence (whole entry): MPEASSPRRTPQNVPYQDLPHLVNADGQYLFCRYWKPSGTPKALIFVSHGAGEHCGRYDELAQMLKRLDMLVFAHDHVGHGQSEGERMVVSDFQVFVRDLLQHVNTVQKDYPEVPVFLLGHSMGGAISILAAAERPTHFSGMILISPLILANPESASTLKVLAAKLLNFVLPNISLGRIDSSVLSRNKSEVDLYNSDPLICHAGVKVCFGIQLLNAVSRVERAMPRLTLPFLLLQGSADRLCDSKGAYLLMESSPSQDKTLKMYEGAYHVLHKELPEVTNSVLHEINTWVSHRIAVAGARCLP
Summary of the method: (§3)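 Homogenates of HeLa cells overexpressing wild-type rat MAGL, in 50 mM Tris-HCl pH 8.0 with 0.5 mg/mL fatty-acid-free BSA, 37 °C; 2-OG substrate 10 µM final, oleic acid by LC/MS. Time course: preincubation for varied times, then 30 min with substrate. Dilution: enzyme concentrated 100-fold, preincubated 20 min with 10× IC50-equivalent compound or 1% DMSO, diluted 100-fold into substrate buffer, product followed over 60 min (n = 3).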

[17] = target: T3, Monoglyceride lipase (Mus musculus); assay: In-vivo inhibition of mouse MAGL assessed as effect on PEA level in brain at 5 mg/kg, ip measured after 1 hr by LC-MS/MS analysis; type: functional, organism-based; summary of the method: as §2
[18] = target: T3, Monoglyceride lipase (Mus musculus); assay: In-vivo inhibition of mouse MAGL assessed as effect on AEA level in brain at 5 mg/kg, ip measured after 1 hr by LC-MS/MS analysis; type: functional, organism-based; summary of the method: as §2
[19] = target: T4, Monoglyceride lipase (Rattus norvegicus); assay: Irreversible inhibition of rat MAGL expressed in human HeLa cells incubated for 60 mins; type: cell-based; summary of the method: as §3

Chain of Acyl-protein thioesterase 2 (Mus musculus) (Q9WTL7 whole entry): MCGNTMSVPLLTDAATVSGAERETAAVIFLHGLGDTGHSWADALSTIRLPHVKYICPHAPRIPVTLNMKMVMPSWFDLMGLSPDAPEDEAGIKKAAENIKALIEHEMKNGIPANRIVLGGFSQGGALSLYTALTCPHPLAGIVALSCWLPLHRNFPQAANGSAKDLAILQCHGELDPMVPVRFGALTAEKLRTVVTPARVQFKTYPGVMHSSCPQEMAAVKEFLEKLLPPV
Chain of Cannabinoid receptor 2 (P34972 whole entry): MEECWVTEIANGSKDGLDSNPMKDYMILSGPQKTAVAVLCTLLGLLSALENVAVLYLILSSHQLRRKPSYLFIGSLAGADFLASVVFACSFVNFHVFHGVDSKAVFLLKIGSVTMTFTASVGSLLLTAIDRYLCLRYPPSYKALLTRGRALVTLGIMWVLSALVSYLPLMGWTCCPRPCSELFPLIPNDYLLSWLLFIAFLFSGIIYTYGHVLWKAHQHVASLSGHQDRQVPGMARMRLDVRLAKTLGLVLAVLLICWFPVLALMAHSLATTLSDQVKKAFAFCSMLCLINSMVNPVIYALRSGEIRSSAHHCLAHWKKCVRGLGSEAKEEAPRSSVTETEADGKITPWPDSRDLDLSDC
Chain of Kappa-type opioid receptor (Homo sapiens) (P41145 whole entry): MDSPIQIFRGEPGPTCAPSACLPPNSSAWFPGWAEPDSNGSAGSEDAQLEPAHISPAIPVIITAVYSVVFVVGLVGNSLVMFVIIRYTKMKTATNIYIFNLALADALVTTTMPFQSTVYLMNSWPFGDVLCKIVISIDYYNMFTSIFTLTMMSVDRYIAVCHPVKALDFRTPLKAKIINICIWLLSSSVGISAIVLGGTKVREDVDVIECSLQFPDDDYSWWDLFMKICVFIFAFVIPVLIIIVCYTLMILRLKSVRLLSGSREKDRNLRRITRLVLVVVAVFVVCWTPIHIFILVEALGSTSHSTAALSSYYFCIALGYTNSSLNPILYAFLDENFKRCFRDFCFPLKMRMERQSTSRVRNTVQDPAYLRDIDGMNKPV
Chain of Cannabinoid receptor 1 (Homo sapiens) (P21554 whole entry): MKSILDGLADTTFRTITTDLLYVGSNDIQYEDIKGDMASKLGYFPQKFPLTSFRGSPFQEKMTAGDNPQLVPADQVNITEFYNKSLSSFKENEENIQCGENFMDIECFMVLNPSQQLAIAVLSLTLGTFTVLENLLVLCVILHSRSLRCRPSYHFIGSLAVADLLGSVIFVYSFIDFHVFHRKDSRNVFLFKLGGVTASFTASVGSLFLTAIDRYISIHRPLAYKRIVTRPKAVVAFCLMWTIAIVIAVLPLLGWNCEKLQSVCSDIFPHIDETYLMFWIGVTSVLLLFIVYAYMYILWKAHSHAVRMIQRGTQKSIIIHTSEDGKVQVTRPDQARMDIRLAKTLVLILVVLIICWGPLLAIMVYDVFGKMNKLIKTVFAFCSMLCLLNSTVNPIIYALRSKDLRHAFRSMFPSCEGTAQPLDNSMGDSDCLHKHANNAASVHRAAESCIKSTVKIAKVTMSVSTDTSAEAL

| Structure (SMILES) | Activity [1] | Activity [2] | Activity [3] | inhibition [4] | inhibition [5] [%] | inhibition [6] | Activity [7] [%] | inhibition [8] | inhibition [9] | fold change (FC) [10] | Activity [11] | inhibition [12] | inhibition [13] | inhibition [14] | Activity [15] | inhibition [16] | inhibition [17] | inhibition [18] | inhibition [19] |
| --- | --- | --- | --- | --- | --- | --- | --- | --- | --- | --- | --- | --- | --- | --- | --- | --- | --- | --- | --- |
| O=C1[C@H](c2ccc(F)cc2)[C@@H](c2ccc3c(c2)OCO3)N1C1CCN(C(=O)n2nnc3ccccc32)CC1 | Active | Active | Active |  |  |  |  |  |  |  |  |  |  |  |  |  |  |  |  |
| O=C1[C@H](c2ccc(F)cc2)[C@@H](c2ccc3c(c2)OCO3)N1C1CCN(C(=O)n2nnc3ccccc32)CC1 (racemic) | Active | Active | Active | Dose-Dependent Effect | 50 | Active | 73 | Active | Active | > 40 | inactive | Active | Dose-Dependent Effect | Active | inactive | Tde | Dose-Dependent Effect | Dose-Dependent Effect | Active |
| O=C(Oc1ccc([N+](=O)[O-])cc1)N1CCC(C(O)(c2ccc3c(c2)OCO3)c2ccc3c(c2)OCO3)CC1 |  |  |  | Dose-Dependent Effect |  |  |  |  |  |  |  |  |  |  |  |  |  |  |  |
